Laboratory results as given in ChEMBL document CHEMBL1128460, “Design, synthesis, and structure-activity relationships of a new series of alpha-adrenergic agonists: spiro[(1,3-diazacyclopent-1-ene)-5,2'-(1',2',3',4'- tetrahydronaphthalene)]” (J Med Chem, 1995).
pEC50, pKi: −log10 of the molar value.

Experiments:
[1] = target: T1, Adrenergic receptor alpha-1 (Rattus norvegicus, UniProt P15823+P23944+P43140); test: Displacement of [3H]prazosin from rat cortex Alpha-1 adrenergic receptor
T1 sequence (P15823 whole entry): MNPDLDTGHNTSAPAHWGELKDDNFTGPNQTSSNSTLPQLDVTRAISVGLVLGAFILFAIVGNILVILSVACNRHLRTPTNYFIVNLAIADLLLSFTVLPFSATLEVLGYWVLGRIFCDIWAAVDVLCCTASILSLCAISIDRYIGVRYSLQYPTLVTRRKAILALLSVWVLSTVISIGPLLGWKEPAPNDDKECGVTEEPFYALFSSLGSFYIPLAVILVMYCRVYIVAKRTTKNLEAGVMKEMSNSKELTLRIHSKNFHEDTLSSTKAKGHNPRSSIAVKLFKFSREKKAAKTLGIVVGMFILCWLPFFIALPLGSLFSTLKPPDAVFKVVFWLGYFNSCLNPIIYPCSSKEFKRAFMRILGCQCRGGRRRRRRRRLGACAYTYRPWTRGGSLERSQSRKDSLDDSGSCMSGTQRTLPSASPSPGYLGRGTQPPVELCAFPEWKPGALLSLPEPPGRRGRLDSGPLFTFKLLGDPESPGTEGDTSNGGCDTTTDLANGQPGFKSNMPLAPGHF
T1 sequence (P23944 whole entry): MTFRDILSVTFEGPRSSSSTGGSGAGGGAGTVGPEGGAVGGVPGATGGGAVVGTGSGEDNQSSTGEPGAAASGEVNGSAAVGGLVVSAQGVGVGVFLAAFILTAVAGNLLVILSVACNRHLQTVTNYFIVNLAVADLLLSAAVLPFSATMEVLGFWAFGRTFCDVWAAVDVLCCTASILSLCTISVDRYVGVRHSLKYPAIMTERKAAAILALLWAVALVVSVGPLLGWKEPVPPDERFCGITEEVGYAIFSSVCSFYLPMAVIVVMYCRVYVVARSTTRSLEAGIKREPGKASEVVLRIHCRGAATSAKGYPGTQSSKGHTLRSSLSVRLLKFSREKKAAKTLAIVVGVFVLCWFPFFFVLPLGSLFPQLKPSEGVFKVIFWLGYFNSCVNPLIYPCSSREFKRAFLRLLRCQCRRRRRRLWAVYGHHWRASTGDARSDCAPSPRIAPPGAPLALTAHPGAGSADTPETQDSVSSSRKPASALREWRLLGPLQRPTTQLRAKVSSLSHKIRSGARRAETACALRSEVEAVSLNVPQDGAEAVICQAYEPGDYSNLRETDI
T1 sequence (P43140 whole entry): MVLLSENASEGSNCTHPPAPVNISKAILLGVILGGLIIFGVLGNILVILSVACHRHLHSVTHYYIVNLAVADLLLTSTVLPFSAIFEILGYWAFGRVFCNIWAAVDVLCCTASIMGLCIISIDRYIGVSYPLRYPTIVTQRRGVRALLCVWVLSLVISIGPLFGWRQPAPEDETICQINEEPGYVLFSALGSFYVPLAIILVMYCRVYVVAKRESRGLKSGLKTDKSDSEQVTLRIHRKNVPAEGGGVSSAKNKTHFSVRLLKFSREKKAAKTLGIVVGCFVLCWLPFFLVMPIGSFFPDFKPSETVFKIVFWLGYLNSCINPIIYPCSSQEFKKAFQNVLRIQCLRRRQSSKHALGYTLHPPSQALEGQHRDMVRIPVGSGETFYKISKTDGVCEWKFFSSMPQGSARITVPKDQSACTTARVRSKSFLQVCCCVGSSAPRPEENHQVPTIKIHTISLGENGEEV
Outline: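 Rat cortex membranes labelled with [3H]prazosin (0.3 nM), nonspecific binding with prazosin (10 µM). Nine drug concentrations spanning 3 log units, IC50 by log-probit analysis. Ki by Cheng–Prusoff using Kd from Scatchard saturation. At least three independent experiments in duplicate.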

[2] = target: T2, Alpha-2B adrenergic receptor (Rattus norvegicus, UniProt P19328); test: Binding affinity towards Alpha-2B adrenergic receptor in neonatal rat lung using [3H]-RX-821002 as radioligand
T2 sequence (P19328 whole entry): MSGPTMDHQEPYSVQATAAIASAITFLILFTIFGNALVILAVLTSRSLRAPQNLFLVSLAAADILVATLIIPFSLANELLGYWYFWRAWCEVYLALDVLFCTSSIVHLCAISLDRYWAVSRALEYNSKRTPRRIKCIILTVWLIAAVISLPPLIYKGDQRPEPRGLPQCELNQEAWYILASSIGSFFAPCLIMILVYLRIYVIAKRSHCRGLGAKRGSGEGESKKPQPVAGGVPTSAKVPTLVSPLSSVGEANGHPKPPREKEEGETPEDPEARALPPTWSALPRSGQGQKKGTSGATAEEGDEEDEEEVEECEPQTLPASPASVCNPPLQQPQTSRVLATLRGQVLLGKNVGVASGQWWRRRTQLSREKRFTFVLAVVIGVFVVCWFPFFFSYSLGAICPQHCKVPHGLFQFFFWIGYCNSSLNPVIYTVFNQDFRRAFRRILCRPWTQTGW
Outline: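 Neonatal rat lung membranes with [3H]RX821002 (0.5 nM), nonspecific binding with phentolamine (10 µM). Nine concentrations over 3 log units, IC50 by log-probit, Ki by Cheng–Prusoff with Scatchard-derived Kd. ≥3 independent experiments in duplicate.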

[3] = target: T3, Alpha-2A adrenergic receptor (Homo sapiens, UniProt P08913); test: Binding affinity towards Alpha-2A adrenergic receptor in human platelets using [3H]RX-821002 as radioligand
T3 sequence (P08913 whole entry): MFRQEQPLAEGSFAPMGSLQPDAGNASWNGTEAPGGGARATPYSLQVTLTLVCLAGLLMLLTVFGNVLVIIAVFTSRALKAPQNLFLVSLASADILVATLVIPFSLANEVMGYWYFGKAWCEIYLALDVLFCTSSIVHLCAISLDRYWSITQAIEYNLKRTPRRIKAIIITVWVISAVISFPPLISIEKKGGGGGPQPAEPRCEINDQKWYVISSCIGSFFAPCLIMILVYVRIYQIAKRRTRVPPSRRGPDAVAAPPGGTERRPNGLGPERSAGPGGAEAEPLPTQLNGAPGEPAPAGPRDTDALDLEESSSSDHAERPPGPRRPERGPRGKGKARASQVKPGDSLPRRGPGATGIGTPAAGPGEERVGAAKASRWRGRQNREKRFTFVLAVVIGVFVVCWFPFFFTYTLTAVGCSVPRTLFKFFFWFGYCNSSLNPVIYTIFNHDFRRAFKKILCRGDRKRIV
Outline: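 Human platelet membranes with [3H]RX821002 (1.5 nM), nonspecific binding with phentolamine (10 µM). Displacement at nine concentrations spanning 3 orders of magnitude, IC50 by log-probit analysis, converted to Ki using Scatchard Kd. ≥3 independent duplicate experiments.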

Canis familiaris [4] = species: Canis familiaris; test: Effective concentration for the agonist in the isolated blood vessel using in vitro femoral artery; type: functional; conditions: Canis lupus familiaris
Outline: (§1)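 Vessel segments from mongrel dogs (15–25 kg) anesthetized with pentobarbital (30 mg/kg iv), mounted for isometric tension in physiological saline. Equilibrated 90 min with bath changes every 30 min, rauwolscine (10^-7 M) present throughout. Primed with KCl (100 mM), then phenylephrine (1 µM). Agonist concentration–response curves run at half-log steps, giving EC50 (µM) and Emax as % of phenylephrine maximum; mean ±SD.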

Canis familiaris [5] = species: Canis familiaris; test: Effective concentration for the agonist in the isolated blood vessel using in vitro saphenous vein; type: functional; conditions: Canis lupus familiaris; outline: as §1
Canis familiaris [6] = species: Canis familiaris; test: Maximal contractile response obtained with the agonist (expressed as a percentage of the maximal contraction to phenylephrine in the dog femoral artery); type: functional, Canis lupus familiaris; outline: as §1
Canis familiaris [7] = species: Canis familiaris; test: Maximal contractile response obtained with the agonist (expressed as a percentage of the maximal contraction to phenylephrine in the dog saphenous vein); type: functional, Canis lupus familiaris; outline: as §1
[8] = target: T4, Adrenergic receptor alpha (Rattus norvegicus) (UniProt P15823+P23944+P43140+P22086+P19328+P22909); test: Alpha adrenergic activity was evaluated as concentration (iv) which increases the arterial pressure by 20 mmHg in the pithed rat; type: functional, organism-based; conditions: Artery
[9] = Ratio of C20 (pithed rat) to that of EC50 (saphenous vein); type: functional
[10] = target: T4, Adrenergic receptor alpha (Rattus norvegicus); test: Alpha adrenergic activity was evaluated as maximal pressure response caused by agonist, expressed in mmHg (the maximum obtained with phenylephrine is 150 mmHg).; type: functional
[11] = ratio of C20 obtained in the absence or presence of [C20 ( 0.1 mg of prazosin ) / C20 (control)]; type: functional
Outline: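 Pithed rats pretreated with tertatolol (100 mg/kg), then 10 min later with prazosin (100 µg/kg). Cumulative iv agonist doses given another 10 min later at 20 s intervals. Arterial pressure recorded, C20 (dose giving +20 mmHg) determined. Ratio calculated as C20(prazosin)/C20(control); 3–6 determinations.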

[12] = ratio of C20 obtained in the absence or presence of [C20 (1 mg of yohimbine.) / C20 (control)]; type: functional
Outline: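 Pithed rat arterial pressure assay with tertatolol (100 mg/kg) pretreatment, then yohimbine (1 mg/kg) 10 min later. Cumulative iv agonist doses given at 20 s intervals after a further 10 min, C20 (+20 mmHg dose) obtained. Ratio expressed as C20(yohimbine)/C20(control); 3–6 determinations.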

[13] = Ratio of C20 (pithed rat) to that of EC50(saphenous vein); type: functional

Row | SMILES | Ki [1] [nM] | pKi [2] | pKi [3] | pEC50 (Canis familiaris [4]) | pEC50 (Canis familiaris [5]) | Emax (Canis familiaris [6]) | Emax (Canis familiaris [7]) | C20 [8] [µg/kg] | Ratio [9] | Max [10] [mmHg] | Ratio [11] | Ratio [12] | Ratio [13]
1 | Cc1ccc2c(c1)CC1(CC2)CN=CN1 (stereo unspecified) | 1000 | 7.30 | 8.15 | 4.13 | 6.59 | 5 | 64 | 8 | 31 | 111 |  |  | 
2 | CC1=NCC2(CCc3ccccc3C2)N1C (stereo unspecified) |  |  |  |  |  | 0 | 0 | 1060 |  | 73 | 1 | 1.1 | 
3 | C1=NCC2(CCc3cc4c(cc3C2)CCC4)N1 (stereo unspecified) |  |  |  |  | 7.15 | 0 | 17 | 74 |  | 68 | 1.1 | 5 | 1057
4 | C1=NCC2(CCc3ccccc3C2)N1 (stereo unspecified) | 14400 | 6.56 | 7.47 | 5.12 | 5.89 | 19 | 99 | 4 |  | 120 | 2 | 5.3 | 
5 | CN1C=NCC12CCc1ccccc1C2 (stereo unspecified) |  |  |  |  |  | 0 | 0 | 675 |  | 73 | 1.55 | 1.9 | 
